Results taken from ChEMBL document CHEMBL2062460, “Disubstituted thiourea derivatives and their activity on CNS: synthesis and biological evaluation” (Eur J Med Chem, 2012).
In brackets after ≈: the same amount, converted by molar mass. Activity calls are given as the source filed them. The rule behind the calls is not given here.

Each compound was assayed on Staphylococcus aureus (assay: Antibacterial activity against methicillin-susceptible Staphylococcus aureus clinical isolate 369/09 after 18 hrs by twofold serial agar dilution technique). Details: clinical isolate 369/09, 18 h.
Type: functional
Method in brief: (§1)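 Clinical isolates came from patients in Warsaw Medical University Hospitals and were classed as methicillin-susceptible or -resistant. MIC was determined by twofold serial agar dilution on Mueller–Hinton II agar (CLSI), 3.125–400 µg/mL in agar, with compounds in methanol or DMSO. Inoculum was 10^4 CFU/mL and plates were read after 18 h at 35 °C.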

Compound | MIC [µg/mL]
Fc1cccc(NC(=S)Nc2nc[nH]n2)c1 | 12.5 (≈ 52.7 µM)

Each compound was assayed on Escherichia coli (assay: Antibacterial activity against Escherichia coli ATCC 25922 at 400 ug/disc after 18 hrs by disc diffusion method). Details: not given.
Type: functional, organism-based
Method in brief: (§2)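 Disc diffusion per CLSI on Mueller–Hinton II agar; 9 mm paper discs loaded from methanol or DMSO solutions to 400 µg per disc, dried; growth inhibition zone diameter read after 18 h at 35 °C.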

Compound | diameter of the inhibition zone (DIZ)
Fc1cccc(NC(=S)Nc2nc[nH]n2)c1 | inactive

Each compound was assayed on Staphylococcus aureus (assay: Antibacterial activity against methicillin-resistant Staphylococcus aureus clinical isolate 277/08 after 18 hrs by twofold serial agar dilution technique). Details: clinical isolate 277/08, 18 h.
Type: functional
Method in brief: as §1

Compound | MIC [µg/mL]
Fc1cccc(NC(=S)Nc2nc[nH]n2)c1 | 12.5 (≈ 52.7 µM)

Each compound was assayed on Micrococcus luteus (assay: Antibacterial activity against Micrococcus luteus ATCC 9341 after 18 hrs by twofold serial agar dilution technique). Details: ATCC 9341, 18 h.
Type: functional

Compound | MIC [µg/mL]
Fc1cccc(NC(=S)Nc2nc[nH]n2)c1 | 50 (≈ 211 µM)

Each compound was assayed on Staphylococcus aureus (assay: Antibacterial activity against methicillin-susceptible Staphylococcus aureus clinical isolate 338/08 after 18 hrs by twofold serial agar dilution technique). Details: clinical isolate 338/08, 18 h.
Type: functional
Method in brief: as §1

Compound | MIC [µg/mL]
Fc1cccc(NC(=S)Nc2nc[nH]n2)c1 | 24 (≈ 101 µM)

These compounds were tested on Staphylococcus aureus (assay: Antibacterial activity against methicillin-resistant Staphylococcus aureus clinical isolate 309/08 after 18 hrs by twofold serial agar dilution technique). Details: clinical isolate 309/08, 18 h.
Type: functional
Method in brief: as §1

Compound | MIC [µg/mL]
Fc1cccc(NC(=S)Nc2nc[nH]n2)c1 | 12.5 (≈ 52.7 µM)

What follows are compounds tested on Staphylococcus aureus (assay: Antibacterial activity against methicillin-resistant Staphylococcus aureus clinical isolate 325/09 after 18 hrs by twofold serial agar dilution technique). Details: clinical isolate 325/09, 18 h.
Type: functional
Method in brief: as §1

Compound | MIC [µg/mL]
Fc1cccc(NC(=S)Nc2nc[nH]n2)c1 | 12.5 (≈ 52.7 µM)

The compounds below were run on Staphylococcus aureus (assay: Antibacterial activity against methicillin-resistant Staphylococcus aureus clinical isolate 376/09 after 18 hrs by twofold serial agar dilution technique). Details: clinical isolate 376/09, 18 h.
Type: functional
Method in brief: as §1

Compound | MIC [µg/mL]
Fc1cccc(NC(=S)Nc2nc[nH]n2)c1 | 25 (≈ 105 µM)

Each compound was assayed on Proteus vulgaris (assay: Antibacterial activity against Proteus vulgaris NCTC 4635 at 400 ug/disc after 18 hrs by disc diffusion method). Details: not given.
Type: functional, organism-based
Method in brief: as §2

Compound | diameter of the inhibition zone (DIZ)
Fc1cccc(NC(=S)Nc2nc[nH]n2)c1 | inactive

These compounds were tested on Staphylococcus aureus (assay: Antibacterial activity against Staphylococcus aureus ATCC 25923 at 400 ug/disc after 18 hrs by disc diffusion method). Details: ATCC 25923, 18 h, read-out: DIZ.
Type: functional
Method in brief: as §2

Compound | zone of inhibition at 400 µg/disc [mm]
Fc1cccc(NC(=S)Nc2nc[nH]n2)c1 | 34

These compounds were tested on Staphylococcus aureus (assay: Antibacterial activity against Staphylococcus aureus NCTC 4163 after 18 hrs by twofold serial agar dilution technique). Details: NCTC 4163, 18 h.
Type: functional
Method in brief: (§3)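 Twofold serial agar dilution on Mueller–Hinton II agar, following CLSI guidelines. Compounds were dissolved in methanol or DMSO and tested at final agar concentrations of 3.125–400 µg/mL. Final inoculum was 10^4 CFU/mL.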

Compound | MIC [µg/mL]
Fc1cccc(NC(=S)Nc2nc[nH]n2)c1 | 50 (≈ 211 µM)

These compounds were tested on Candida parapsilosis (assay: Antifungal activity against Candida parapsilosis ATCC 22019 at 400 ug/disc after 18 hrs by disc diffusion method). Details: not given.
Type: functional, organism-based
Method in brief: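 Yeasts tested by disc diffusion (CLSI) on RPMI agar with 2% glucose; 9 mm paper discs bearing 400 µg compound from methanol or DMSO solution; inhibition zone diameter read after 18 h at 35 °C.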

Compound | diameter of the inhibition zone (DIZ)
Fc1cccc(NC(=S)Nc2nc[nH]n2)c1 | inactive

Each compound was assayed on Staphylococcus aureus (assay: Antibacterial activity against methicillin-susceptible Staphylococcus aureus clinical isolate 261/08 after 18 hrs by twofold serial agar dilution technique). Details: clinical isolate 261/08, 18 h.
Type: functional
Method in brief: as §1

Compound | MIC [µg/mL]
Fc1cccc(NC(=S)Nc2nc[nH]n2)c1 | 25 (≈ 105 µM)

These compounds were tested on Bordetella bronchiseptica (assay: Antibacterial activity against Bordetella bronchiseptica ATCC 4617 at 400 ug/disc after 18 hrs by disc diffusion method). Details: not given.
Type: functional, organism-based
Method in brief: as §2

Compound | diameter of the inhibition zone (DIZ)
Fc1cccc(NC(=S)Nc2nc[nH]n2)c1 | inactive

What follows are compounds tested on Bacillus cereus (assay: Antibacterial activity against Bacillus cereus ATCC 11778 at 400 ug/disc after 18 hrs by disc diffusion method). Details: ATCC 11778, 18 h, read-out: DIZ.
Type: functional
Method in brief: as §2

Compound | zone of inhibition at 400 µg/disc [mm]
Fc1cccc(NC(=S)Nc2nc[nH]n2)c1 | 14

The compounds below were run on Escherichia coli (assay: Antibacterial activity against Escherichia coli ATCC 10538 at 400 ug/disc after 18 hrs by disc diffusion method). Details: not given.
Type: functional, organism-based
Method in brief: as §2

Compound | diameter of the inhibition zone (DIZ)
Fc1cccc(NC(=S)Nc2nc[nH]n2)c1 | inactive

What follows are compounds tested on Enterococcus hirae (assay: Antibacterial activity against Enterococcus hirae ATCC 10541 at 400 ug/disc after 18 hrs by disc diffusion method). Details: ATCC 10541, 18 h, read-out: DIZ.
Type: functional
Method in brief: as §2

Compound | zone of inhibition at 400 µg/disc [mm]
Fc1cccc(NC(=S)Nc2nc[nH]n2)c1 | 16

Each compound was assayed on Staphylococcus aureus (assay: Antibacterial activity against methicillin-susceptible Staphylococcus aureus clinical isolate 367/09 after 18 hrs by twofold serial agar dilution technique). Details: clinical isolate 367/09, 18 h.
Type: functional
Method in brief: as §1

Compound | MIC [µg/mL]
Fc1cccc(NC(=S)Nc2nc[nH]n2)c1 | 12.5 (≈ 52.7 µM)

These compounds were tested on Bacillus subtilis (assay: Antibacterial activity against Bacillus subtilis ATCC 6633 at 400 ug/disc after 18 hrs by disc diffusion method). Details: ATCC 6633, 18 h, read-out: DIZ.
Type: functional
Method in brief: as §2

Compound | zone of inhibition at 400 µg/disc [mm]
Fc1cccc(NC(=S)Nc2nc[nH]n2)c1 | 32

Each compound was assayed on Staphylococcus aureus (assay: Antibacterial activity against methicillin-resistant Staphylococcus aureus clinical isolate 307/08 after 18 hrs by twofold serial agar dilution technique). Details: clinical isolate 307/08, 18 h.
Type: functional
Method in brief: as §1

Compound | MIC [µg/mL]
Fc1cccc(NC(=S)Nc2nc[nH]n2)c1 | 12.5 (≈ 52.7 µM)

Each compound was assayed on Staphylococcus aureus (assay: Antibacterial activity against methicillin-susceptible Staphylococcus aureus clinical isolate 339/09 after 18 hrs by twofold serial agar dilution technique). Details: clinical isolate 339/09, 18 h.
Type: functional
Method in brief: as §1

Compound | MIC [µg/mL]
Fc1cccc(NC(=S)Nc2nc[nH]n2)c1 | 12.5 (≈ 52.7 µM)

What follows are compounds tested on Pseudomonas aeruginosa (assay: Antibacterial activity against Pseudomonas aeruginosa NCTC 6749 at 400 ug/disc after 18 hrs by disc diffusion method). Details: not given.
Type: functional, organism-based
Method in brief: as §2

Compound | diameter of the inhibition zone (DIZ)
Fc1cccc(NC(=S)Nc2nc[nH]n2)c1 | inactive

The compounds below were run on Staphylococcus aureus (assay: Antibacterial activity against methicillin-resistant Staphylococcus aureus clinical isolate 356/09 after 18 hrs by twofold serial agar dilution technique). Details: clinical isolate 356/09, 18 h.
Type: functional
Method in brief: as §1

Compound | MIC [µg/mL]
Fc1cccc(NC(=S)Nc2nc[nH]n2)c1 | 12.5 (≈ 52.7 µM)

These compounds were tested on Bacillus cereus (assay: Antibacterial activity against Bacillus cereus ATCC 11778 after 18 hrs by twofold serial agar dilution technique). Details: ATCC 11778, 18 h.
Type: functional

Compound | MIC [µg/mL]
Fc1cccc(NC(=S)Nc2nc[nH]n2)c1 | 50 (≈ 211 µM)

The compounds below were run on Staphylococcus aureus (assay: Antibacterial activity against Staphylococcus aureus ATCC 6538 at 400 ug/disc after 18 hrs by disc diffusion method). Details: ATCC 6538, 18 h, read-out: DIZ.
Type: functional
Method in brief: as §2

Compound | zone of inhibition at 400 µg/disc [mm]
Fc1cccc(NC(=S)Nc2nc[nH]n2)c1 | 15

The compounds below were run on Micrococcus luteus (assay: Antibacterial activity against Micrococcus luteus ATCC 10240 at 400 ug/disc after 18 hrs by disc diffusion method). Details: ATCC 10240, 18 h, read-out: DIZ.
Type: functional
Method in brief: as §2

Compound | zone of inhibition at 400 µg/disc [mm]
Fc1cccc(NC(=S)Nc2nc[nH]n2)c1 | 40

What follows are compounds tested on Staphylococcus aureus (assay: Antibacterial activity against methicillin-resistant Staphylococcus aureus clinical isolate 275/08 after 18 hrs by twofold serial agar dilution technique). Details: clinical isolate 275/08, 18 h.
Type: functional
Method in brief: as §1

Compound | MIC [µg/mL]
Fc1cccc(NC(=S)Nc2nc[nH]n2)c1 | 25 (≈ 105 µM)

The compounds below were run on Staphylococcus aureus (assay: Antibacterial activity against Staphylococcus aureus ATCC 29213 after 18 hrs by twofold serial agar dilution technique). Details: ATCC 29213, 18 h.
Type: functional
Method in brief: as §3

Compound | MIC [µg/mL]
Fc1cccc(NC(=S)Nc2nc[nH]n2)c1 | 50 (≈ 211 µM)

These compounds were tested on Staphylococcus aureus (assay: Antibacterial activity against methicillin-resistant Staphylococcus aureus clinical isolate 306/08 after 18 hrs by twofold serial agar dilution technique). Details: clinical isolate 306/08, 18 h.
Type: functional
Method in brief: as §1

Compound | MIC [µg/mL]
Fc1cccc(NC(=S)Nc2nc[nH]n2)c1 | 12.5 (≈ 52.7 µM)
